Measurements from ChEMBL document CHEMBL4261563, “Synthesis and in vitro evaluation of substituted 3-cinnamoyl-4-hydroxy-pyran-2-one (CHP) in pursuit of new potential antituberculosis agents” (Medchemcomm, 2018).
Values after ≈ are worked out from the molar mass of the structure shown.

Key:
[1] = tested on: Mycobacterium tuberculosis; test: Antitubercular activity against Mycobacterium tuberculosis H37Rv after 2 weeks by broth microdilution method; type: functional; settings: 336 h
Method in brief: (§1)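 Middlebrook 7H9 broth microdilution with 10% ADC, compounds at […] μg ml−1 in duplicate. Each well received mid-log M. tuberculosis H37Rv at ∼1 × 10^5 CFU ml−1, checked by plating 10-fold dilutions on 7H11 agar (37 °C, read at four weeks). Drug-free broth was the negative control. MIC was the lowest concentration (μg ml−1) preventing visible growth after two weeks.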

[2] = tested on: Mycobacterium tuberculosis; test: Antitubercular activity against Mycobacterium tuberculosis H37Rv; type: functional; method in brief: as §1
[3] = Selectivity ratio of MIC for Mycobacterium smegmatis to MIC for Mycobacterium tuberculosis H37Rv; type: functional
[4] = tested on: Mycolicibacterium smegmatis; test: Antimycobacterial activity against Mycobacterium smegmatis after 72 hrs by broth microdilution method; type: functional
[5] = tested on: HEK293; test: Cytotoxicity against HEK293 cells by MTT assay; type: cell-based, Homo sapiens; settings: for IC50: Homo sapiens, HEK293; for Activity: human, hek293
Method in brief: (§2)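 HEK-293 (from NCCS, Pune) treated at 1, 20, 40 and 80 μM, then at 100 μM. Percentage growth inhibition measured by MTT assay. IC50 assigned from whether inhibition reached ≥50% at 100 μM, the highest concentration tested.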

[6] = tested on: Enterococcus faecalis; test: Antibacterial activity against Enterococcus faecalis ATCC 51299 after 24 hrs by broth microdilution method; type: functional; settings: ATCC 51299, 24 h
Method in brief: (§3)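 Strains revived on Mueller Hinton agar, 37 °C for 24 h. MIC by broth microdilution in MH broth, read after 24 h at 37 °C by visual turbidity, highest concentration tested 128 μg ml−1. Levofloxacin as positive control.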

[7] = tested on: Bacillus subtilis; test: Antibacterial activity against Bacillus subtilis ATCC 11774 after 24 hrs by broth microdilution method; type: functional; settings: ATCC 11774, 24 h; method in brief: as §3
[8] = tested on: Micrococcus luteus; test: Antibacterial activity against Micrococcus luteus ATCC 10240 after 24 hrs by broth microdilution method; type: functional; settings: ATCC 10240, 24 h; method in brief: as §3
[9] = tested on: Pseudomonas aeruginosa; test: Antibacterial activity against Pseudomonas aeruginosa ATCC 10145 after 24 hrs by broth microdilution method; type: functional; settings: ATCC 10145, 24 h; method in brief: as §3
[10] = tested on: Staphylococcus aureus; test: Antibacterial activity against Staphylococcus aureus ATCC 25923 after 24 hrs by broth microdilution method; type: functional; settings: ATCC 25923, 24 h; method in brief: as §3
[11] = tested on: Klebsiella pneumoniae; test: Antibacterial activity against Klebsiella pneumoniae ATCC BAA-2146 after 24 hrs by broth microdilution method; type: functional; settings: ATCC BAA-2146, 24 h; method in brief: as §3
[12] = tested on: Staphylococcus epidermidis; test: Antibacterial activity against Staphylococcus epidermidis ATCC 12228 after 24 hrs by broth microdilution method; type: functional; settings: ATCC 12228, 24 h; method in brief: as §3
[13] = tested on: Escherichia coli; test: Antibacterial activity against Escherichia coli ATCC 10536 after 24 hrs by broth microdilution method; type: functional; settings: ATCC 10536, 24 h; method in brief: as §3
[14] = Cytotoxicity against human MCF7 cells assessed as growth inhibition at 100 uM by MTT assay relative to control; type: cell-based; settings: read-out: GI
Method in brief: (§4)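 HCT-116, MCF-7 and PC-3 cells (from NCI, USA) exposed to double dilutions from 0.0 to 100 μM. Growth inhibition measured by MTT cell viability assay. Results given as mean ± standard deviation of percentage growth inhibition.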

[15] = tested on: MCF7; test: Cytotoxicity against human MCF7 cells assessed as growth inhibition by MTT assay; type: cell-based; settings: for Activity: human, mcf7; method in brief: as §4
[16] = Cytotoxicity against HEK293 cells assessed as growth inhibition at 100 uM by MTT assay relative to control; type: cell-based; settings: human, read-out: GI; method in brief: as §2
[17] = tested on: HCT-116; test: Cytotoxicity against human HCT116 cells assessed as growth inhibition by MTT assay; type: cell-based; settings: for Activity: human, hct-116; method in brief: as §4
[18] = Cytotoxicity against human PC3 cells assessed as growth inhibition at 100 uM by MTT assay relative to control; type: cell-based, PC-3; settings: read-out: GI; method in brief: as §4
[19] = tested on: PC-3; test: Cytotoxicity against human PC3 cells assessed as growth inhibition by MTT assay; type: cell-based; settings: for Activity: human, pc-3; method in brief: as §4
[20] = Cytotoxicity against human HCT116 cells assessed as growth inhibition at 100 uM by MTT assay relative to control; type: cell-based, HCT-116; settings: read-out: GI; method in brief: as §4

| Structure (SMILES) | MIC [1] | MIC ([4]; read-out: MIC) | IC50 [5] | also measured |
| --- | --- | --- | --- | --- |
| CO[C@H]1/C=C/O[C@@]2(C)Oc3c(C)c(O)c4c(O)c(c(/C=N/N5CCN(C)CC5)c(O)c4c3C2=O)NC(=O)/C(C)=C\C=C\[C@H](C)[C@H](O)[C@@H](C)[C@@H](O)[C@@H](C)[C@H](OC(C)=O)[C@@H]1C [RIFAMPIN] | 0.078 µg/mL (≈ 0.0948 µM) | – | – | MIC [2]: 0.2 µg/mL (≈ 0.243 µM); Selectivity ratio [3]: 500 |
| CCOc1ccc(/C=C/C(=O)c2c(O)cc(C)oc2=O)cc1 | 256 µg/mL (≈ 852 µM) | > 128 µg/mL | – | – |
| COc1cc(C(F)(F)F)ccc1/C=C/C(=O)c1c(O)cc(C)oc1=O | 256 µg/mL (≈ 723 µM) | > 128 µg/mL | 100 µM | – |
| COc1cc(OC)c(OC)cc1/C=C/C(=O)c1c(O)cc(C)oc1=O | 8 µg/mL (≈ 23.1 µM) | > 128 µg/mL | 100 µM | – |
| CN[C@@H]1[C@H](O[C@H]2[C@H](O[C@H]3[C@H](O)[C@@H](O)[C@H](N=C(N)N)[C@@H](O)[C@@H]3N=C(N)N)O[C@@H](C)[C@]2(O)C=O)O[C@@H](CO)[C@H](O)[C@H]1O [STREPTOMYCIN] | 1.25 µg/mL (≈ 2.15 µM) | – | – | – |
| COc1ccc(OC)c(/C=C/C(=O)c2c(O)cc(C)oc2=O)c1 | 4 to 8 µg/mL (≈ 12.6 to 25.3 µM) | > 128 µg/mL | 100 µM | – |
| C[C@H]1COc2c(N3CCN(C)CC3)c(F)cc3c(=O)c(C(=O)O)cn1c23.C[C@H]1COc2c(N3CCN(C)CC3)c(F)cc3c(=O)c(C(=O)O)cn1c23.O [LEVOFLOXACIN] | 2.5 µg/mL | 2.5 µg/mL | – | MIC [6]: 0.156 µg/mL; MIC [7]: 0.39 µg/mL; MIC [8]: 0.078 µg/mL; MIC [9]: 0.312 to 0.625 µg/mL; MIC [10]: 0.078 to 0.156 µg/mL; MIC [11]: 0.625 to 1.25 µg/mL; MIC [12]: 0.039 to 0.078 µg/mL; MIC [13]: 0.078 µg/mL |
| Cc1cc(O)c(C(=O)/C=C/c2cccc(Br)c2)c(=O)o1 | 4 to 8 µg/mL (≈ 11.9 to 23.9 µM) | > 128 µg/mL | 100 µM | – |
| Cc1cc(O)c(C(=O)/C=C/c2cccc(C(F)(F)F)c2)c(=O)o1 | 256 µg/mL (≈ 790 µM) | > 128 µg/mL | > 100 µM | – |
| COc1cc(/C=C/C(=O)c2c(O)cc(C)oc2=O)ccc1O | 32 µg/mL (≈ 106 µM) | > 128 µg/mL | > 100 µM | – |
| Cc1cc(O)c(C(=O)/C=C/c2cccc(O)c2)c(=O)o1 | 8 to 16 µg/mL (≈ 29.4 to 58.8 µM) | > 128 µg/mL | > 100 µM | – |
| Cc1cc(O)c(C(=O)/C=C/c2ccc(Br)cc2)c(=O)o1 | 8 to 16 µg/mL (≈ 23.9 to 47.7 µM) | > 128 µg/mL | 100 µM | – |
| Cc1ccc(/C=C/C(=O)c2c(O)cc(C)oc2=O)cc1 | 8 µg/mL (≈ 29.6 µM) | > 128 µg/mL | > 100 µM | – |
| Cc1cc(O)c(C(=O)/C=C/c2ccsc2)c(=O)o1 | 32 to 64 µg/mL (≈ 122 to 244 µM) | > 128 µg/mL | – | – |
| Cc1cc(O)c(C(=O)/C=C/c2ccccc2C(F)(F)F)c(=O)o1 | 8 µg/mL (≈ 24.7 µM) | > 128 µg/mL | – | – |
| Cc1cc(O)c(C(=O)/C=C/c2ccc(C(F)(F)F)cc2)c(=O)o1 | 256 µg/mL (≈ 790 µM) | > 128 µg/mL | 100 µM | – |
| Cc1cc(O)c(C(=O)/C=C/c2ccccc2O)c(=O)o1 | 8 to 16 µg/mL (≈ 29.4 to 58.8 µM) | > 128 µg/mL | – | – |
| Cc1cc(O)c(C(=O)/C=C/c2ccc(O)cc2)c(=O)o1 | 64 µg/mL (≈ 235 µM) | > 128 µg/mL | – | – |
| Cc1cccc(/C=C/C(=O)c2c(O)cc(C)oc2=O)c1 | 32 µg/mL (≈ 118 µM) | > 128 µg/mL | 100 µM | – |
| COc1ccc(/C=C/C(=O)c2c(O)cc(C)oc2=O)cc1 | 32 µg/mL (≈ 112 µM) | > 128 µg/mL | 100 µM | – |
| Cc1cc(O)c(C(=O)/C=C/c2cc(Br)cs2)c(=O)o1 | 4 to 8 µg/mL (≈ 11.7 to 23.4 µM) | > 128 µg/mL | 100 µM | – |
| COc1ccccc1/C=C/C(=O)c1c(O)cc(C)oc1=O | 32 to 64 µg/mL (≈ 112 to 224 µM) | > 128 µg/mL | – | – |
| Cc1cc(O)c(C(=O)/C=C/c2ccccc2)c(=O)o1 | 4 µg/mL (≈ 15.6 µM) | > 128 µg/mL | – | MIC [6]: > 128 µg/mL; MIC [7]: > 128 µg/mL; Activity [5]: Dose-dependent effect; inhibition at 100 µM [14]: 38 to 44%; Activity [15]: Dose-dependent effect; MIC [8]: > 128 µg/mL; MIC [9]: > 128 µg/mL; MIC [10]: > 128 µg/mL; inhibition at 100 µM [16]: 38 to 44%; MIC [11]: 128 µg/mL (≈ 499 µM); Activity [17]: Dose-dependent effect; inhibition at 100 µM [18]: 38 to 44%; Activity [19]: Dose-dependent effect; MIC [12]: > 128 µg/mL; MIC [13]: > 128 µg/mL; inhibition at 100 µM [20]: 50% |
| CC[C@@H](CO)NCCN[C@@H](CC)CO [ETHAMBUTOL] | 2.5 µg/mL (≈ 12.2 µM) | – | – | – |
| CCOc1cccc(/C=C/C(=O)c2c(O)cc(C)oc2=O)c1 | 4 µg/mL (≈ 13.3 µM) | > 128 µg/mL | 80 to 100 µM | MIC [6]: > 128 µg/mL; MIC [7]: > 128 µg/mL; Activity [5]: Dose-dependent effect; inhibition at 100 µM [14]: 67 to 70%; IC50 ([15]; Homo sapiens, MCF7): 80 µM; Activity [15]: Dose-dependent effect; MIC [8]: > 128 µg/mL; MIC [9]: > 128 µg/mL; MIC [10]: > 128 µg/mL; inhibition at 100 µM [16]: 67 to 70%; MIC [11]: 128 µg/mL (≈ 426 µM); IC50 ([17]; Homo sapiens, HCT-116): 80 µM; Activity [17]: Dose-dependent effect; inhibition at 100 µM [18]: 67 to 70%; IC50 ([19]; Homo sapiens, PC-3): 80 µM; Activity [19]: Dose-dependent effect; MIC [12]: > 128 µg/mL; MIC [13]: > 128 µg/mL; inhibition at 100 µM [20]: 67 to 70% |
| Cc1cc(O)c(C(=O)/C=C/c2ccccc2Cl)c(=O)o1 | 16 µg/mL (≈ 55 µM) | > 128 µg/mL | > 100 µM | – |
| COc1cc(/C=C/C(=O)c2c(O)cc(C)oc2=O)cc(OC)c1OC | 8 µg/mL (≈ 23.1 µM) | > 128 µg/mL | 100 µM | – |
| COc1cccc(/C=C/C(=O)c2c(O)cc(C)oc2=O)c1 | 8 to 16 µg/mL (≈ 27.9 to 55.9 µM) | > 128 µg/mL | – | – |
| Cc1cc(O)c(C(=O)/C=C/c2ccco2)c(=O)o1 | 16 to 32 µg/mL (≈ 65 to 130 µM) | > 128 µg/mL | – | – |
| NNC(=O)c1ccncc1 [ISONIAZID] | 0.312 µg/mL (≈ 2.28 µM) | – | – | MIC [4]: 25 µg/mL (≈ 182 µM); MIC [2]: 0.02 µg/mL (≈ 0.146 µM); Selectivity ratio [3]: 1000 |
